Paper PMC4869561 (Inflammatory Bowel Diseases, 2016)
In brackets after ≈: the same amount, converted by molar mass. Entries after “also recorded” stand apart in the source; their conditions may differ. Read-outs that look alike come from different tables or passages of the source.

Legend:
[1] = test system: anti-CD3/anti-CD28-stimulated PBMCs; experiment: CD3/CD28 stimulation of PBMCs, IL-2 and IFN-γ release; format: cell-based, human; details: for efficacy of inhibition of IFN-γ release / efficacy of inhibition of IL-2 release: anti-CD3/anti-CD28-stimulated PBMCs
[2] = test system: myofibroblasts isolated from inflamed UC mucosa; experiment: TNF-α-stimulated IL-6 and IL-8 release by UC myofibroblasts; format: cell-based, human; details: for maximum inhibition (efficacy) of IL-6 release / maximum inhibition (efficacy) of IL-8 release: UC myofibroblasts, TNF-α-stimulated, 0.01-10 μg/mL; for IC50: 24 h
Procedure, shortened: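 Myofibroblasts grown from explants of inflamed resected UC mucosa in DMEM with 20% FBS and antibiotics, passaged with trypsin-EDTA and used at passage ≥4. Seeded at 5 × 10^4/well and cultured overnight. Stimulated with TNF-α 20 ng/mL plus DMSO 0.5% v/v or test compound (0.000001–1 or 0.01–10 μg/mL). After 24 h, IL-6 and IL-8 measured by ELISA as percent inhibition versus TNF-α + DMSO; at least 3 independent experiments.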

LPS-stimulated PBMCs = experiment: LPS stimulation of PBMCs, IL-8 release; format: cell-based, human; details: for inhibition: Homo sapiens, PBMC, read-out: maximum inhibition of IL-8 release
Procedure, shortened: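 Healthy-donor PBMCs (Lymphoprep) at 1 × 10^6 cells/mL in RPMI 1640 with 10% heat-inactivated FBS and 25 mM HEPES. Preincubated 2 h at 37°C, 5% CO2 with test compound 0.1–1000 ng/mL or DMSO 0.5% v/v. LPS 1 ng/mL then added for 24 h. Supernatant IL-8 measured by ELISA. At least 3 independent experiments.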

HT29 cells = experiment: IL-1β-stimulated IL-8 production by HT29 cells; format: cell-based, human; details: for maximum inhibition of IL-8 secretion, compound alone: IL-1β-stimulated HT29, 0.1-1000 ng/mL, maximum at 1000 ng/mL; for inhibitory effect on IL-8 secretion at 100 ng/mL: IL-1β-stimulated HT29, compound alone
[3] = test system: LPS-stimulated primary human macrophages; experiment: LPS activation of monocyte-derived macrophages, IL-8 and TNF-α release; format: cell-based; details: for inhibition of IL-8 release / inhibition of TNF-α release: LPS-stimulated macrophages, up to maximum tested 250 ng/mL; for inhibition: Homo sapiens, Macrophage
Procedure, shortened: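 CD14+ cells taken from human PBMCs by magnetic positive selection. Differentiated 12–14 days in RPMI with 10% FBS and GM-CSF 100 ng/mL. Plated at 2 × 10^5 cells/mL and equilibrated for 2 h. Pretreated 2 h with test compound or DMSO 0.5% v/v, then stimulated with LPS 10 ng/mL for 24 h. Supernatant IL-8 and TNF-α measured by ELISA.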

[4] = test system: patients with active Crohn's disease; details: cited from earlier work
[5] = test system: inflamed colonic biopsies from patients with UC; experiment: Organ culture of inflamed colonic UC biopsies, cytokine release; format: cell-based, human; details: 24 h; for inhibition at 1 µg/mL: Homo sapiens
Procedure, shortened: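 Inflamed colonic UC biopsies cultured one per well in serum-free HL-1 medium with penicillin/streptomycin at 37°C, 5% CO2. Treated with DMSO 0.5% v/v, test compounds at 1 μg/mL, the three selective inhibitors combined, or one compound at 0.001–1 μg/mL. After 24 h, supernatant IL-1β, IL-6 and IL-8 measured by ELISA. Results given as mean percent inhibition versus DMSO; at least 3 independent experiments.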

[6] = Propidium iodide flow cytometry cell viability assay; format: cell-based; details: concentrations tested in the cellular assays, data not shown
[7] = test system: rheumatoid arthritis patients; details: phase III trial; cited from earlier work
[8] = test system: mouse acetic acid-induced colitis; details: mouse acetic acid-induced colitis model; cited from earlier work
patients with UC = details: oral, clinical trial; cited from earlier work
[9] = Homo sapiens, read-out: IL-6 (IC50 Value)
[10] = Homo sapiens, read-out: IL-8 (IC50 Value)
[11] = read-out: inhibition of IL-1β release
[12] = read-out: inhibition of IL-6 release
[13] = read-out: inhibition of IL-8 release
[14] = read-out: inhibition of TNF-α release

Structure (SMILES) | efficacy of inhibition of IFN-γ release [1] | efficacy of inhibition of IL-2 release [1] | maximum inhibition (efficacy) of IL-6 release [2] | maximum inhibition (efficacy) of IL-8 release [2] | maximum inhibition of IL-8 secretion, compound alone (HT29 cells) | inhibitory effect on IL-8 secretion at 100 ng/mL (HT29 cells) | inhibition of IL-8 release [3] | inhibition of TNF-α release [3] | IC50 [2, 9] [µg/mL] | IC50 [2, 10] [µg/mL] | inhibition at 1 µg/mL [5, 11] [%] | inhibition at 1 µg/mL [5, 12] [%] | inhibition at 1 µg/mL [5, 13] [%] | inhibition (LPS-stimulated PBMCs) [%] | inhibition [3, 13] [%] | inhibition [3, 14] [%] | other results
COc1ccc(-c2cc3nccn3c(Nc3ncccc3C(N)=O)n2)cc1OC [BAY-61-3606] | maximal efficacy | weaker inhibition | over 90% | over 90% | 17% | Neither dasatinib nor BAY-61-3606 had any significant inhibitory effect | less than 50% | less than 50% |  |  |  |  |  |  |  |  | efficacy of inhibition of IFN-γ release ([1]; listed as BAY61-3606): weaker inhibition; potency weaker than TOP1210, IFN-γ release ([1]; ratio of IC50 values): 120 fold; potency weaker than TOP1210, IL-8 release (LPS-stimulated PBMCs; LPS-stimulated PBMCs, ratio of IC50 values): ~300 fold; maximum inhibition of IL-8 release (LPS-stimulated PBMCs; LPS-stimulated PBMCs, up to maximum tested 1 μg/mL): 83%
Cc1ccc(-n2nc(C(C)(C)C)cc2NC(=O)Nc2ccc(OCCN3CCOCC3)c3ccccc23)cc1 [BIRB-796] | inactive; also recorded: little-to-no effect | little-to-no effect | 70% | 70% |  |  |  |  | > 1 | > 1 | 50 to 65 | 50 to 65 | 50 to 65 | < 50 | < 50 | < 50 | serum C-reactive protein ([4]; after 1 week): dose-dependent decrease; clinical efficacy endpoints compared to placebo ([4]; any time point): no clinical efficacy endpoints were reached
Cc1nc(Nc2ncc(C(=O)Nc3c(C)cccc3Cl)s2)cc(N2CCN(CCO)CC2)n1 [Dasatinib] |  |  |  |  |  | Neither dasatinib nor BAY-61-3606 had any significant inhibitory effect |  |  | > 1 | > 1 |  |  |  | < 50 | < 50 | 87 | inhibition at 10 µg/mL ([2]; Homo sapiens, read-out: inhibition of IL-8 release): ~70%; inhibition of IL-1β release ([5]; inflamed UC biopsies, 1 μg/mL): did not have any significant effect; inhibition of IL-6 release ([5]; inflamed UC biopsies, 1 μg/mL): did not have any significant effect; inhibition of IL-8 release ([5]; inflamed UC biopsies, 1 μg/mL): did not have any significant effect
C#Cc1cc(Nc2nccc(Oc3ccc(NC(=O)Nc4cc(C(C)(C)C)nn4-c4ccc(C)cc4)c4ccccc34)n2)cc(C(=O)NCCOCCOCCOC)c1 [TOP1210, 3-((4-((4-(3-(3-(tert-butyl)-1-(p-tolyl)-1H-pyrazol-5-yl)ureido)naphthalen-1 yl)oxy)pyrimidin-2-yl)amino)-5-ethynyl-N-(2-(2-(2-methoxyethoxy)ethoxy)ethyl)benzamide] | maximal inhibition |  |  |  | maximal efficacy |  | maximal inhibition | maximal inhibition | 0.0022 (≈ 0.00276 µM) | 0.0021 (≈ 0.00264 µM) | 80 to 90 | 80 to 90 | 80 to 90 | 100 |  |  | potency weaker than dasatinib, IL-2 release ([1]; ratio vs dasatinib): approximately 15 fold; potency weaker as inhibitor of IL-2 release compared with IFN-γ release ([1]; same compound, IL-2 vs IFN-γ): 18 fold; cell viability (propidium iodide, flow cytometry) [6]: not to effect cell viability
COc1cc(Nc2ncc(F)c(Nc3ccc4c(n3)N(COP(=O)(O)O)C(=O)C(C)(C)O4)n2)cc(OC)c1OC [fostamatinib] |  |  |  |  |  |  |  |  |  |  |  |  |  |  |  |  | efficacy in rheumatoid arthritis [7]: limited efficacy; mucosal damage [8]: decrease mucosal damage
C[C@@H]1CCN(C(=O)CC#N)C[C@@H]1N(C)c1ncnc2[nH]ccc12 [tofacitinib] |  |  |  |  |  |  |  |  |  |  |  |  |  |  |  |  | efficacy in UC (patients with UC): effective
